Experimental data: ChEMBL document CHEMBL1156133, “Losartan-antioxidant hybrids: novel molecules for the prevention of hypertension-induced cardiovascular damage” (J Med Chem, 2009)
Activity calls are given as the source filed them. The rule behind the calls is not given here.

Legend:
[1] = system: Rattus norvegicus; test: Antihypertensive activity in Wistar rat assessed as change in blood LDH level at 10 mg/kg/day, po measured after 8 weeks in presence of losartan; assay type: functional
[2] = system: Rattus norvegicus; test: Antihypertensive activity in Wistar rat assessed as change in blood AST level at 10 mg/kg/day, po measured after 8 weeks; assay type: functional
[3] = system: Rattus norvegicus; test: Antihypertensive activity in Wistar rat assessed as change in blood cholesterol level at 10 mg/kg/day, po measured after 8 weeks; assay type: functional
[4] = system: Rattus norvegicus; test: Antihypertensive activity in Wistar rat assessed as change in blood creatinine level at 10 mg/kg/day, po measured after 8 weeks in presence of losartan; assay type: functional
Outline: (§1)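 Two-month-old male Wistar rats given L-NAME in drinking water (20 mg/kg/day) for 8 weeks; from week 4, test treatments also in drinking water daily (12.00-18.00 h). Sacrificed under halothane anesthesia at 8 weeks; serum biochemical parameters measured by automatic analyzer. Mean ± SEM of 10 rats; nonparametric statistics.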

[5] = system: Rattus norvegicus; test: Antihypertensive activity in Wistar rat assessed as change in blood […] level at 10 mg/kg/day, po measured after 8 weeks in presence of losartan; assay type: functional
[6] = system: Rattus norvegicus; test: Antihypertensive activity in Wistar rat assessed as change in blood triglyceride level at 10 mg/kg/day, po measured after 8 weeks in presence of losartan; assay type: functional; outline: as §1
[7] = system: Rattus norvegicus; test: Antihypertensive activity in Wistar rat assessed as change in blood triglyceride level at 10 mg/kg/day, po measured after 8 weeks; assay type: functional; outline: as §1
[8] = system: Rattus norvegicus; test: Antihypertensive activity in Wistar rat assessed as change in blood protein level at 10 mg/kg/day, po measured after 8 weeks; assay type: functional; outline: as §1
[9] = system: Rattus norvegicus; test: Antihypertensive activity in Wistar rat assessed as change in blood ALT level at 10 mg/kg/day, po measured after 8 weeks; assay type: functional
[10] = system: Rattus norvegicus; test: Antihypertensive activity in Wistar rat assessed as change in blood […] level at 10 mg/kg/day, po measured after 8 weeks; assay type: functional
[11] = system: Rattus norvegicus; test: Plasma concentration in po dosed Wistar rat assessed as EXP-3174 level after 4 weeks in presence of losartan; assay type: ADME, organism-based; settings: in vivo, 672 h
Outline: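 Separate groups of Wistar rats dosed in drinking water for 4 weeks (n = 4-6 per group), then sacrificed and plasma analyzed by HPLC-MS/MS (triple quadrupole, electrospray), isocratic MeOH/water with 0.1% formic acid, 40 °C. Two plasma samples per animal; mean ± SEM.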

[12] = system: Rattus norvegicus; test: Antihypertensive activity in Wistar rat assessed as change in blood ALT level at 10 mg/kg/day, po measured after 8 weeks in presence of losartan; assay type: functional
[13] = system: Rattus norvegicus; test: Antihypertensive activity in Wistar rat assessed as change in blood calcium level at 10 mg/kg/day, po measured after 8 weeks in presence of losartan; assay type: functional
[14] = system: Rattus norvegicus; test: Antihypertensive activity in Wistar rat assessed as decrease in L-NAME-induced HNE-lysine accumulation in vessel walls at 10 mg/kg/day, po for 4 weeks in presence of losartan; assay type: functional, organism-based
Outline: (§2)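 Male Wistar rats on L-NAME in drinking water (20 mg/kg/day) for 8 weeks, treatments in drinking water for the last 4 weeks. Thoracic aorta lysates run on SDS-PAGE and Western blotted for collagen type I, fibronectin or HNE-lysine, with β-tubulin as loading control; ECL detection, densitometry. Expressed as percent of basal; mean ± SEM of 10 experiments.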

[15] = system: Rattus norvegicus; test: Antihypertensive activity in Wistar rat assessed as change in blood protein level at 10 mg/kg/day, po measured after 8 weeks in presence of losartan; assay type: functional; outline: as §1
[16] = system: Rattus norvegicus; test: Antihypertensive activity in Wistar rat assessed as change in blood cholesterol level at 10 mg/kg/day, po measured after 8 weeks in presence of losartan; assay type: functional
[17] = system: Rattus norvegicus; test: Antihypertensive activity in Wistar rat assessed as decrease in L-NAME-induced fibronectin content in vessel walls at 10 mg/kg/day, po for 4 weeks in presence of losartan; assay type: functional, organism-based; outline: as §2
[18] = system: Rattus norvegicus; test: Antihypertensive activity in Wistar rat assessed as change in blood glucose level at 10 mg/kg/day, po measured after 8 weeks in presence of losartan; assay type: functional; outline: as §1
[19] = system: Rattus norvegicus; test: Antihypertensive activity in Wistar rat assessed as change in blood Na+ level at 10 mg/kg/day, po measured after 8 weeks; assay type: functional
[20] = system: Rattus norvegicus; test: Antihypertensive activity in Wistar rat assessed as change in blood LDH level at 10 mg/kg/day, po measured after 8 weeks; assay type: functional
[21] = system: Rattus norvegicus; test: Antihypertensive activity in Wistar rat assessed as change in blood creatinine level at 10 mg/kg/day, po measured after 8 weeks; assay type: functional; outline: as §1
[22] = system: Rattus norvegicus; test: Antihypertensive activity in Wistar rat assessed as decrease in L-NAME-induced collagen 1 level in vessel walls at 10 mg/kg/day, po for 4 weeks in presence of losartan; assay type: functional, organism-based; outline: as §2
[23] = system: Rattus norvegicus; test: Antihypertensive activity in Wistar rat assessed as change in blood Na+ level at 10 mg/kg/day, po measured after 8 weeks in presence of losartan; assay type: functional
[24] = system: Rattus norvegicus; test: Antihypertensive activity in Wistar rat assessed as change in blood glucose level at 10 mg/kg/day, po measured after 8 weeks; assay type: functional; outline: as §1
[25] = system: Rattus norvegicus; test: Antihypertensive activity in Wistar rat assessed as change in blood urea level at 10 mg/kg/day, po measured after 8 weeks; assay type: functional; outline: as §1
[26] = system: Rattus norvegicus; test: Antihypertensive activity in Wistar rat assessed as change in blood AST level at 10 mg/kg/day, po measured after 8 weeks in presence of losartan; assay type: functional
[27] = system: Rattus norvegicus; test: Antihypertensive activity in Wistar rat assessed as change in blood calcium level at 10 mg/kg/day, po measured after 8 weeks; assay type: functional
[28] = system: Rattus norvegicus; test: Antihypertensive activity in Wistar rat assessed as change in blood urea level at 10 mg/kg/day, po measured after 8 weeks in presence of losartan; assay type: functional; outline: as §1

In the case of O=C(O)CCc1ccc(O)c(O)c1 [DIHYDROCAFFEIC ACID], the Activity [1] was 610 IU/L, the Activity [2] was 77 IU/L and the Activity [3] was 58 mg/dL. It also gave an Activity [4] of 0.44 mg/dL, an Activity [5] of 4.2 mmol/L and an Activity [6] of 69 mg/dL. The Activity [7] was 70 mg/dL, the Activity [8] was 5.2 g/dL and the Activity [9] was 24 IU/L. For the same compound, the Activity [10] was 4.1 mmol/L, the concentration [11] was 19.4 nM and the Activity [12] was 22 IU/L. The Activity [13] was 8.5 mg/dL, the Activity [14] was “Active” and the Activity [15] was 4 g/dL. For the same compound, the Activity [16] was 54 mg/dL, the Activity [17] was “Active” and the Activity [18] was 168 mg/dL. The Activity [19] was 148 mmol/L, the Activity [20] was 591 IU/L and the Activity [21] was 0.47 mg/dL. The Activity [22] was “Active”, the Activity [23] was 148 mmol/L and the Activity [24] was 170 mg/dL. The Activity [25] was 27 mg/dL, the Activity [26] was 93 IU/L and the Activity [27] was 8.8 mg/dL. The Activity [28] was 24 mg/dL.
